Test results from ChEMBL document CHEMBL4014339, “Discovery of 1,4-Benzodiazepine-2,5-dione (BZD) Derivatives as Dual Nucleotide Binding Oligomerization Domain Containing 1/2 (NOD1/NOD2) Antagonists Sensitizing Paclitaxel (PTX) To Suppress Lewis Lung Carcinoma (LLC) Growth in Vivo” (J Med Chem, 2017).

Tests used:
Format in all cases: cell-based
[1] = target: T1, Nucleotide-binding oligomerization domain-containing protein 1 (Homo sapiens) (UniProt Q9Y239); test: Antagonist activity at human NOD1 expressed in HEK-Blue cells assessed as inhibition of C12-iE-DAP-stimulated cell activation at 10 uM preincubated for 3 hrs followed by C12-iE-DAP addition measured after 20 hrs by SEAP reporter gene assay
T1 sequence (whole entry): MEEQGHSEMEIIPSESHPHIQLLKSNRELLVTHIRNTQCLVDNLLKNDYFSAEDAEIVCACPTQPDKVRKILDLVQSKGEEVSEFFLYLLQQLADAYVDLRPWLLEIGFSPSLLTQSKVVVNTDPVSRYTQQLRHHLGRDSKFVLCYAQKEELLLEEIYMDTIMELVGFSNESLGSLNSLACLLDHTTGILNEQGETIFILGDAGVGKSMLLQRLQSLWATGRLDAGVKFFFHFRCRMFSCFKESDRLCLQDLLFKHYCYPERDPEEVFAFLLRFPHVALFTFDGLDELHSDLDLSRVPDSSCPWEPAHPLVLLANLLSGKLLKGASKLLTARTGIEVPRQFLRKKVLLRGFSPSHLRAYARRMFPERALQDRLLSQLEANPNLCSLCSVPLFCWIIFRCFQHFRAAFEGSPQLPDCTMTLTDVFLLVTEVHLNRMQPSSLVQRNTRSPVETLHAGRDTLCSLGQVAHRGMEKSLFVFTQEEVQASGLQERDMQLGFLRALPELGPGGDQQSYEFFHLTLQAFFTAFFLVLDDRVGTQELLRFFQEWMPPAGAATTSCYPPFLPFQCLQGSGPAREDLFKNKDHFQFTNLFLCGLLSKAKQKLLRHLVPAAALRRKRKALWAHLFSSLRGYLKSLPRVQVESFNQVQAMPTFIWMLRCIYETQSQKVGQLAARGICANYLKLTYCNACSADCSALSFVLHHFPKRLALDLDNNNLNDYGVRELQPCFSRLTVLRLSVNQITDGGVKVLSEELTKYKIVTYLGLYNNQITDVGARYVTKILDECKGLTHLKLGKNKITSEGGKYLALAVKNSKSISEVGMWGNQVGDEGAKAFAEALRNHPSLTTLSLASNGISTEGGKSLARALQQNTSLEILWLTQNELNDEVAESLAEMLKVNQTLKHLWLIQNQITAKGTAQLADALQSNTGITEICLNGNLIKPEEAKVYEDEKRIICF
Outline: (§1)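 HEK-Blue hNOD1 or hNOD2 cells preincubated with compound 3 h, then stimulated 20 h with C12-iE-DAP 50 ng/mL (NOD1) or MDP 100 ng/mL (NOD2); SEAP in supernatant quantified. Primary screen at 10 μM, hits repeated in triplicate; IC50 from dose-response, mean ± SD (n = 3), only for compounds reaching ≥50% inhibition at the screening concentration.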

[2] = target: T1, Nucleotide-binding oligomerization domain-containing protein 1 (Homo sapiens); test: Antagonist activity at human NOD1 expressed in HEK-blue cells assessed as inhibition of C12-iE-DAP-stimulated cell activation at 5 uM preincubated for 3 hrs followed by C12-iE-DAP addition measured after 20 hrs by SEAP reporter gene assay
[3] = target: T2, Nucleotide-binding oligomerization domain-containing protein 1 (Homo sapiens, UniProt Q9Y239); test: Antagonist activity at human NOD1 expressed in HEK-blue cells assessed as inhibition of C12-iE-DAP-stimulated cell activation preincubated for 3 hrs followed by C12-iE-DAP addition measured after 20 hrs by SEAP reporter gene assay; outline: as §1
T2 sequence (Q9Y239 whole entry): T1 sequence (whole entry)

[4] = target: T3, Nucleotide-binding oligomerization domain-containing protein 2 (Homo sapiens, UniProt Q9HC29); test: Antagonist activity at human NOD2 expressed in HEK-Blue cells assessed as inhibition of MDP-stimulated cell activation at 10 uM preincubated for 3 hrs followed by MDP addition measured after 20 hrs by SEAP reporter gene assay; outline: as §1
T3 sequence (Q9HC29 whole entry, the tested form may be a part): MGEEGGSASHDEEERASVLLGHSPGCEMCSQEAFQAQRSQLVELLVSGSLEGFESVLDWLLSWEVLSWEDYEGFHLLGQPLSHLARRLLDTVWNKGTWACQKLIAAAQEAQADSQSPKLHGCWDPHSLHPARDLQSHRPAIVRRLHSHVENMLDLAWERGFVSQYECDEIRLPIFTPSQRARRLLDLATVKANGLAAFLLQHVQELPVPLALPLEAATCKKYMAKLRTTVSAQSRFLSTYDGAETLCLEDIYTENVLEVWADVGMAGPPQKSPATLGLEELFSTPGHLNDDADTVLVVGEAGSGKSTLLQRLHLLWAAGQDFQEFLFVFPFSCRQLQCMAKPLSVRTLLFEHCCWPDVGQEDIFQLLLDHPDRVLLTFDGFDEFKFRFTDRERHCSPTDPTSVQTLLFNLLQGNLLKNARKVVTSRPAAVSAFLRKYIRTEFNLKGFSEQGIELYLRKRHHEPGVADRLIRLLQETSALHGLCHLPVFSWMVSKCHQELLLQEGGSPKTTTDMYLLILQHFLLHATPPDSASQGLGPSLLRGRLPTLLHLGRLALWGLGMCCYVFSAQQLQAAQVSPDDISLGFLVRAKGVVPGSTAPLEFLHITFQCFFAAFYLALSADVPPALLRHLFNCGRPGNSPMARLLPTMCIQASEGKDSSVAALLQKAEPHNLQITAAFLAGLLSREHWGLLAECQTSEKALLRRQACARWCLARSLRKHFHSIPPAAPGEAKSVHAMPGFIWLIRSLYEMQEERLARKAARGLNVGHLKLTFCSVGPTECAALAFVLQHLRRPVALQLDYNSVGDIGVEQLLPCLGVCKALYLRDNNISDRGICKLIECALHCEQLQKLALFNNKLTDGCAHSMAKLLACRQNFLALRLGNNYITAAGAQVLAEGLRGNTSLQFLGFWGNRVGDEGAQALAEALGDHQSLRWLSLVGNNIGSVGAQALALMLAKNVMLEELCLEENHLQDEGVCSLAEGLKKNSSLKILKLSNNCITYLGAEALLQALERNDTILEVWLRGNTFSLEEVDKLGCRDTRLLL

[5] = target: T3, Nucleotide-binding oligomerization domain-containing protein 2; test: Antagonist activity at human NOD2 expressed in HEK-Blue cells assessed as inhibition of MDP-stimulated cell activation at 5 uM preincubated for 3 hrs followed by MDP addition measured after 20 hrs by SEAP reporter gene assay
[6] = target: T3, Nucleotide-binding oligomerization domain-containing protein 2; test: Antagonist activity at human NOD2 expressed in HEK-Blue cells assessed as inhibition of MDP-stimulated cell activation preincubated for 3 hrs followed by MDP addition measured after 20 hrs by SEAP reporter gene assay; outline: as §1

COC(=O)CC[C@H]1NC(=O)c2cc(Oc3cccc(N(C)C)c3)c(NC(=O)COCc3ccc(F)cc3)cc2NC1=O
inhibition [1]: 46.4%
inhibition [2]: 73.7%
IC50 [3]: 2360 nM
inhibition [4]: 71.4%
inhibition [5]: 63.1%
IC50 [6]: 3100 nM

CCCCNC(=O)CC[C@H]1NC(=O)c2cc(Oc3cccc(N(C)C)c3)c(NC(=O)COCc3ccccc3)cc2NC1=O
inhibition [1]: 86%
inhibition [2]: 81.8%
IC50 [3]: 1290 nM
inhibition [4]: 71.6%
inhibition [5]: 60.5%
IC50 [6]: 2880 nM

COC(=O)CC[C@H]1NC(=O)c2cc(Oc3cccc(N(C)C)c3)c(NC(=O)COCc3cccc(F)c3)cc2NC1=O
inhibition [1]: 89.8%
inhibition [2]: 83.9%
IC50 [3]: 1370 nM
inhibition [4]: 82.9%
inhibition [5]: 67%
IC50 [6]: 4020 nM

CN(C)c1cccc(Oc2cc3c(cc2NC(=O)COCc2ccccc2)NC(=O)[C@@H](CCC(=O)N2CCCCC2)NC3=O)c1
inhibition [1]: 86.7%
inhibition [2]: 82.8%
IC50 [3]: 1110 nM
inhibition [4]: 80.6%
inhibition [5]: 63.3%
IC50 [6]: 2990 nM

COC(=O)CC[C@H]1NC(=O)c2cc(Oc3ccc(Cl)c(N(C)C)c3)c(NC(=O)COCc3ccc(Cl)cc3)cc2NC1=O
inhibition [1]: 55.1%
inhibition [2]: 71.8%
IC50 [3]: 1550 nM
inhibition [4]: 79%
inhibition [5]: 82.2%
IC50 [6]: 1020 nM

COC(=O)CC[C@H]1NC(=O)c2cc(Oc3cc(N(C)C)c(Cl)c(Cl)c3Cl)c(NC(=O)COCc3ccccc3)cc2NC1=O
inhibition [1]: 11.1%
inhibition [2]: 16.2%
inhibition [4]: 17.4%
inhibition [5]: 11.1%

CN(C)c1cccc(Oc2cc3c(cc2NC(=O)COCc2ccccc2)NC(=O)[C@@H](CCC(=O)N2CCCC2)NC3=O)c1
inhibition [1]: 82%
inhibition [2]: 73.2%
IC50 [3]: 2370 nM
inhibition [4]: 75.6%
inhibition [5]: 58.2%
IC50 [6]: 3790 nM

COC(=O)CC[C@H]1NC(=O)c2cc(Oc3cccc(N(C)C)c3)c(NC(=O)COCc3ccc4ccccc4c3)cc2NC1=O
inhibition [2]: 77.7%
IC50 [3]: 1610 nM
inhibition [5]: 70.9%
IC50 [6]: 1580 nM

COC(=O)CC[C@H]1NC(=O)c2cc(Oc3cc(N(C)C)cc(Cl)c3Cl)c(NC(=O)COCc3ccccc3)cc2NC1=O
inhibition [1]: 1.4%
inhibition [2]: -5.19%
inhibition [4]: 6.85%
inhibition [5]: 9.23%

COC(=O)CC[C@H]1NC(=O)c2cc(Oc3cccc(N(C)C)c3)c(NC(=O)COCc3ccc(C#N)cc3)cc2NC1=O
inhibition [1]: 59.6%
inhibition [2]: 65.4%
IC50 [3]: 3990 nM
inhibition [4]: 67.9%
inhibition [5]: 72.8%
IC50 [6]: 2510 nM

COC(=O)CC[C@H]1NC(=O)c2cc(Oc3cc(Cl)c(Cl)c(N(C)C)c3Cl)c(NC(=O)COCc3ccccc3)cc2NC1=O
inhibition [1]: 65.3%
inhibition [2]: 79.8%
IC50 [3]: 1330 nM
inhibition [4]: 34%
inhibition [5]: 55.9%
IC50 [6]: 3780 nM

CN(C)c1cccc(Oc2cc3c(cc2NC(=O)COCc2ccccc2)NC(=O)[C@@H](CCC(=O)NC(C)(C)C)NC3=O)c1
inhibition [1]: 87.6%
inhibition [2]: 80.3%
IC50 [3]: 1110 nM
inhibition [4]: 92.1%
inhibition [5]: 80.3%
IC50 [6]: 2270 nM

COC(=O)CC[C@H]1NC(=O)c2cc(Oc3cccc(N(C)C)c3)c(NC(=O)COCc3ccc(Br)cc3)cc2NC1=O
inhibition [1]: 93.9%
inhibition [2]: 91%
IC50 [3]: 580 nM
inhibition [4]: 95.2%
inhibition [5]: 85%
IC50 [6]: 1190 nM

COC(=O)CC[C@@H]1NC(=O)c2cc(Oc3cccc(N(C)C)c3)c(NC(=O)COCc3ccc(C(F)(F)F)cc3)cc2NC1=O
inhibition [2]: 89.6%
IC50 [3]: 580 nM
inhibition [5]: 87.8%
IC50 [6]: 590 nM

COC(=O)CC[C@H]1NC(=O)c2cc(Oc3cccc(N(C)C)c3)c(NC(=O)COCc3ccc(F)c(F)c3)cc2NC1=O
inhibition [1]: 89%
inhibition [2]: 83.7%
IC50 [3]: 1160 nM
inhibition [4]: 91.2%
inhibition [5]: 83.5%
IC50 [6]: 1700 nM

COC(=O)CC[C@H]1NC(=O)c2cc(Oc3cccc(N(C)C)c3)c(NC(=O)COCc3ccc(Cl)cc3)cc2NC1=O
inhibition [1]: 90.6%
inhibition [2]: 90.7%
IC50 [3]: 610 nM
inhibition [4]: 90.7%
inhibition [5]: 86.3%
IC50 [6]: 1240 nM

COC(=O)CC[C@H]1NC(=O)c2cc(Oc3cccc(N4CCCC4)c3)c(NC(=O)COCc3ccc(Cl)cc3)cc2NC1=O
inhibition [1]: 86.6%
inhibition [2]: 80.9%
IC50 [3]: 1390 nM
inhibition [4]: 94%
inhibition [5]: 86%
IC50 [6]: 1500 nM

COC(=O)CC[C@H]1NC(=O)c2cc(Oc3cc(N(C)C)ccc3Cl)c(NC(=O)COCc3ccccc3)cc2NC1=O
inhibition [1]: 29.3%
inhibition [2]: 24.8%
inhibition [4]: 7.26%
inhibition [5]: 11%

CN(C)C(=O)CC[C@H]1NC(=O)c2cc(Oc3cccc(N(C)C)c3)c(NC(=O)COCc3ccccc3)cc2NC1=O
inhibition [1]: 68%
inhibition [2]: 43.1%
IC50 [3]: 4950 nM
inhibition [4]: 35.5%
inhibition [5]: 31%

CCCNC(=O)CC[C@H]1NC(=O)c2cc(Oc3cccc(N(C)C)c3)c(NC(=O)COCc3ccc(Br)cc3)cc2NC1=O
inhibition [1]: 50.5%
inhibition [2]: 50.2%
inhibition [4]: 31%
inhibition [5]: 40.3%

CCCCCCCCCCCCCCCCNC(=O)CC[C@H]1NC(=O)c2cc(Oc3cccc(N(C)C)c3)c(NC(=O)COCc3ccccc3)cc2NC1=O
inhibition [1]: 27.5%
inhibition [2]: 10.6%
inhibition [4]: -7.1%
inhibition [5]: -4.77%

C[C@@H]1NC(=O)c2cc(Oc3cccc(N(C)C)c3)c(NC(=O)COCc3ccc(C(F)(F)F)cc3)cc2NC1=O
inhibition [2]: 73.8%
IC50 [3]: 1930 nM
inhibition [5]: 64.5%
IC50 [6]: 940 nM

COC(=O)CC[C@H]1NC(=O)c2cc(Oc3cc(Cl)cc(N(C)C)c3)c(NC(=O)COCc3ccccc3)cc2NC1=O
inhibition [1]: 4.89%
inhibition [2]: 47.1%
inhibition [4]: 56.5%
inhibition [5]: 54.9%
IC50 [6]: 5050 nM

COC(=O)CC[C@H]1NC(=O)c2cc(Oc3cccc(N(C)C)c3Cl)c(NC(=O)COCc3ccc(Cl)cc3)cc2NC1=O
inhibition [1]: 0.08%
inhibition [2]: 21.9%
inhibition [4]: 15.7%
inhibition [5]: 15.7%

COC(=O)CC[C@H]1NC(=O)c2cc(Oc3cccc(N(C)C)c3Cl)c(NC(=O)COCc3ccccc3)cc2NC1=O
inhibition [1]: 44.2%
inhibition [2]: 55.8%
inhibition [4]: 46%
inhibition [5]: 44.6%

CCCNC(=O)CC[C@H]1NC(=O)c2cc(Oc3cccc(N(C)C)c3)c(NC(=O)COCc3ccc(F)cc3)cc2NC1=O
inhibition [1]: 80.1%
inhibition [2]: 68%
IC50 [3]: 2810 nM
inhibition [4]: 48.8%
inhibition [5]: 30.8%

COC(=O)CC[C@H]1NC(=O)c2cc(Oc3cccc(N(C)C)c3)c(NC(=O)COCc3ccc(OC)cc3)cc2NC1=O
inhibition [1]: 21.6%
inhibition [2]: 8.57%
inhibition [4]: 56.5%
inhibition [5]: 34.1%
IC50 [6]: 9510 nM

CCCNC(=O)CC[C@H]1NC(=O)c2cc(Oc3cccc(N(C)C)c3)c(NC(=O)COCc3ccc(Cl)cc3)cc2NC1=O
inhibition [1]: 47.6%
inhibition [2]: 52.9%
inhibition [4]: 44.6%
inhibition [5]: 37.6%

CCCCCCCCCCCCNC(=O)CC[C@H]1NC(=O)c2cc(Oc3cccc(N(C)C)c3)c(NC(=O)COCc3ccccc3)cc2NC1=O
inhibition [1]: 48.2%
inhibition [2]: 37.1%
inhibition [4]: 23.1%
inhibition [5]: 29.1%
